Assay results: ChEMBL document CHEMBL1155843, “Selective alkylation of beta(II)-tubulin and thioredoxin-1 by structurally related subsets of aryl chloroethylureas leading to either anti-microtubules or redox modulating agents” (2008)
The source made the active and inactive calls. The calls are words filed in the database; no cut-off is given here.

Key:
[1] = tested on: M21; test: Induction of beta2-tubulin alkylation in human M21 cells at 2 times GI50 by Western blot analysis; assay type: cell-based
How it was run: (§1)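 Floating and adherent cells were pooled and lysed in boiled Laemmli buffer; protein was measured by Lowry. 20 µg per lane ran on 10% SDS-PAGE and was blotted with anti-βII-tubulin (1:500), HRP anti-mouse (1:2500) and ECL. Alkylation was scored as a faster-migrating βII-tubulin band.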

[2] = tested on: M21; test: Inhibition of nuclear translocation of thioredoxin-1 from cytosol in human M21 cells at 2 times GI50 after 16 hrs by immunocytofluorescence; assay type: functional, cell-based
How it was run: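 Cells were fixed in 3.7% formaldehyde (20 min), permeabilized with 0.1% saponin and blocked with 3% BSA. Staining used anti-Trx-1 monoclonal (1:200, 2 h, 37 °C) and Alexa-488 anti-mouse IgG (1:1000, 1 h). Trx-1 cytosol/nucleus localization was read by confocal immunofluorescence.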

[3] = tested on: M21; test: Induction of beta2-tubulin alkylation in human M21 cells at 50 nM by Western blot analysis; assay type: cell-based
How it was run: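 Same M21 Western blot workflow (pooled cells, Laemmli lysis, 20 µg on 10% SDS-PAGE, anti-βII-tubulin 1:500, ECL), except that vinblastine, colchicine and paclitaxel were applied at 50 nM for 16, 24 and 48 h at 37 °C. The alkylated form appeared as a lower-apparent-MW band.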

[4] = tested on: M21; test: Inhibition of nuclear translocation of thioredoxin-1 from cytosol in human M21 cells at 50 nM after 16 hrs by immunocytofluorescence; assay type: functional, cell-based
How it was run: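 Reference agents colchicine or vinblastine were applied at 50 nM to M21 cells on fibronectin-coated coverslips. Cells were fixed in formaldehyde, permeabilized with saponin, and stained with anti-Trx-1 (1:200, 2 h, 37 °C) and Alexa-488 secondary. Nuclear versus cytosolic Trx-1 was assessed by confocal microscopy.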

[5] = tested on: MCF7; test: Cell cycle arrest in human MCF7 cells assessed as accumulation at G0/G1 phase at 2 times GI50 after 24 hrs by flow cytometry; assay type: functional
How it was run: (§2)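 Cells were trypsinized, PBS-washed, fixed in ice-cold ethanol, and stained with propidium iodide plus RNase for 30 min at room temperature. G0/G1, S and G2/M fractions were measured by flow cytometry.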

[6] = tested on: MCF7; test: Cell cycle arrest in human MCF7 cells assessed as accumulation at S phase at 2 times GI50 after 24 hrs by flow cytometry; assay type: functional; how it was run: as §2
[7] = tested on: MCF7; test: Cell cycle arrest in human MCF7 cells assessed as accumulation at G2/M phase at 2 times GI50 after 24 hrs by flow cytometry; assay type: functional; how it was run: as §2
[8] = tested on: MCF7; test: Antiproliferative activity against human MCF7 cells after 48 hrs by sulforhodamine B method; assay type: functional; conditions: for GI50: MCF7, 48 h
How it was run: (§3)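 Seeding per well: 5 × 10³ HT-29 cells, or 3.5 × 10³ M21 or MCF-7 cells. Drugs were dissolved fresh in DMSO and serially diluted in medium (final range 100 to 0.3), with DMSO held at 0.12%. Cells were exposed for 48 h, fixed with cold TCA (10% final, 1 h, 4 °C) and stained with 0.1% SRB for 15 min. Dye was solubilized in 10 mM Tris and read at A585. Day-0 OD was subtracted, inhibition was calculated against DMSO cells, and n ≥ 3.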

[9] = tested on: M21; test: Antiproliferative activity against human M21 cells after 48 hrs by sulforhodamine B method; assay type: functional; conditions: for GI50: M21, 48 h; how it was run: as §3
[10] = tested on: HT-29; test: Antiproliferative activity against human HT29 cells after 48 hrs by sulforhodamine B method; assay type: functional; conditions: for GI50: HT-29, 48 h; how it was run: as §3
[11] = tested on: M21; test: Induction of beta2-tubulin alkylation in human M21 cells at 2 times GI50 after 48 hrs by Western blot analysis; assay type: cell-based; how it was run: as §1

Row | SMILES | Activity [1] | Activity [2] | Activity [5] | Activity [6] | Activity [7] | GI50 [9] | GI50 [10] | further results
1 | CC(C)(C)c1ccc(NC(=O)NC(=O)CCl)cc1 | inactive | Active | – | – | – | – | – | –
2 | COc1cc2c(c(OC)c1OC)-c1ccc(OC)c(=O)cc1[C@@H](NC(C)=O)CC2 | inactive | – | – | – | – | – | – | Activity [3]: inactive; Activity [4]: inactive
3 | CC(=O)O[C@H]1C(=O)[C@@]2(C)[C@H]([C@H](OC(=O)c3ccccc3)[C@]3(O)C[C@H](OC(=O)[C@H](O)[C@@H](NC(=O)c4ccccc4)c4ccccc4)C(C)=C1C3(C)C)[C@]1(OC(C)=O)CO[C@@H]1C[C@@H]2O [PACLITAXEL] | inactive | – | 9% | 11% | 80% | – | – | Activity [3]: inactive; Activity [4]: inactive
4 | O=C(NCCCl)Nc1ccc(OC2CCCCC2)cc1 | inactive | Active | – | – | – | – | – | –
5 | O=C(NCCCl)Nc1cccc(OC2CCCCCCC2)c1 | inactive | Active | 61% | 29% | 10% | 30 µM | 20 µM | GI50 [8]: 23 µM
6 | O=C(NCCCl)Nc1ccc2c(c1)CCCC2 | – | Active | 10% | 49% | 41% | 3.7 µM | 2 µM | GI50 [8]: 7.3 µM; Activity [11]: Active
7 | O=C(NCCCl)Nc1cccc(OC2CCCC2)c1 | inactive | – | – | – | – | – | – | –
8 | O=C(NCCCl)Nc1ccc(C2CCCC2)cc1 | inactive | – | 63% | 24% | 13% | 27 µM | 18 µM | GI50 [8]: 26 µM
9 | c1ccc(NC2=NCCO2)cc1 | inactive | inactive | – | – | – | 81 µM | – | –
10 | CC1(c2ccc(NC(=O)NCCCl)cc2)CCCCC1 | inactive | Active | 60% | 9% | 31% | 16 µM | 7.8 µM | GI50 [8]: 18 µM
11 | CC(C)(C)c1ccc(NC(=O)NCCCl)cc1 | – | inactive | – | – | – | – | – | Activity [11]: Active
12 | c1cc(C2CCCCC2)ccc1NC1=NCCO1 | inactive | Active | – | – | – | 18 µM | – | –
13 | O=C(NCCCl)Nc1ccc2c(c1)CCCCC2 | inactive | inactive | 33% | 24% | 43% | 7.2 µM | 3.2 µM | GI50 [8]: 12 µM
14 | O=C(NCCCl)Nc1ccc(OC2CCCCCC2)cc1 | inactive | Active | – | – | – | – | 13 µM | –
15 | CC1CCC(Oc2cccc(NC(=O)NCCCl)c2)CC1 (stereo not drawn) | inactive | Active | 65% | 20% | 15% | 32 µM | 19 µM | GI50 [8]: 33 µM
16 | O=C(NCCCl)Nc1ccc(Oc2ccccc2)cc1 | inactive | inactive | 15% | 20% | 65% | – | – | –
17 | CC(C)(C)c1ccc(NC2=NCCO2)cc1 | inactive | inactive | – | – | – | – | – | –
18 | O=C(NCCCl)Nc1ccccc1 | inactive | inactive | 59% | 22% | 19% | – | – | Activity [8]: inactive; Activity [9]: inactive; Activity [10]: inactive
19 | O=C(NCCCl)Nc1ccc2c(c1)Cc1ccccc1-2 | – | inactive | 11% | 57% | 32% | – | – | Activity [11]: Active
20 | c1cc(N2CCOCC2)ccc1NC1=NCCO1 | inactive | inactive | – | – | – | – | – | Activity [9]: inactive
21 | CCC1(c2ccc(NC(=O)NCCCl)cc2)CCCCC1 | inactive | Active | 66% | 17% | 17% | 19 µM | 9.1 µM | GI50 [8]: 17 µM
22 | O=C(NCCCl)Nc1ccc(OC2CCCC2)cc1 | inactive | Active | – | – | – | – | – | –

Row | SMILES | Activity [1] | Activity [2] | Activity [5] | Activity [6] | Activity [7] | GI50 [9] | GI50 [10] | further results
23 | O=C(NCCCl)Nc1ccc(N2CCOCC2)cc1 | inactive | – | – | – | – | – | – | Activity [8]: inactive; Activity [9]: inactive; Activity [10]: inactive
24 | O=C(CCl)NC(=O)Nc1cccc(C2CCCCC2)c1 | inactive | Active | – | – | – | 2.4 µM | – | –
25 | O=C(NCCCl)Nc1ccc(I)cc1 | – | – | – | – | – | – | – | Activity [11]: Active
26 | CC1CCC(Oc2ccc(NC(=O)NCCCl)cc2)CC1 (stereo not drawn) | inactive | Active | 63% | 13% | 25% | 23 µM | 16 µM | GI50 [8]: 21 µM
27 | O=C(NCCCl)Nc1ccc(C2CCCCC2)cc1 | inactive | Active | – | – | – | – | – | –
28 | O=C(NCCCl)NC1c2ccccc2-c2ccccc21 | inactive | inactive | 63% | 29% | 8% | – | – | –
29 | CCCCCCc1ccc(NC(=O)NCCCl)cc1 | – | inactive | 16% | 41% | 43% | 3.8 µM | 2.9 µM | GI50 [8]: 6.5 µM; Activity [11]: Active
30 | CC[C@]1(O)C[C@@H]2CN(CCc3c([nH]c4ccccc34)[C@@](C(=O)OC)(c3cc4c(cc3OC)N(C)[C@H]3[C@@](O)(C(=O)OC)[C@H](OC(C)=O)[C@]5(CC)C=CCN6CC[C@]43[C@@H]65)C2)C1 | inactive | – | – | – | – | – | – | Activity [3]: inactive; Activity [4]: inactive
31 | O=C(CCl)NC(=O)Nc1ccccc1 | inactive | inactive | – | – | – | 6.9 µM | – | –
32 | O=C(NCCCl)Nc1cccc(OC2CCCCC2)c1 | inactive | – | – | – | – | – | – | –
33 | O=C(NCCCl)Nc1ccc2c(c1)CCC2 | – | – | 31% | 29% | 40% | – | – | Activity [11]: Active
34 | O=C(NCCCl)Nc1cccc(C2CCCCC2)c1 | inactive | Active | 52% | 32% | 16% | 18 µM | 11.7 µM | GI50 [8]: 20 µM
35 | CCNC(=O)Nc1ccc(C2CCCCC2)cc1 | inactive | inactive | 55% | 23% | 22% | – | – | Activity [8]: inactive; Activity [9]: inactive; Activity [10]: inactive
36 | O=C(NCCCl)Nc1cccc(Oc2ccccc2)c1 | – | inactive | 44% | 26% | 30% | – | – | Activity [11]: Active
37 | O=C(NCCCl)Nc1cccc(OC2CCCCCC2)c1 | inactive | Active | – | – | – | – | – | –
38 | c1cc(NC2=NCCO2)cc(C2CCCCC2)c1 | inactive | Active | – | – | – | 45 µM | – | –
39 | CCCC1(c2ccc(NC(=O)NCCCl)cc2)CCCCC1 | inactive | Active | 73% | 14% | 13% | 36 µM | 18 µM | GI50 [8]: 23 µM
40 | O=C(NCCCl)Nc1ccc2ccccc2c1 | – | inactive | 17% | 38% | 45% | – | – | Activity [11]: Active
41 | O=C(NCCCl)Nc1ccc(OC2CCCCCCC2)cc1 | inactive | Active | 70% | 14% | 16% | 26 µM | 14 µM | GI50 [8]: 18 µM
42 | O=C(CCl)NC(=O)Nc1ccc(C2CCCCC2)cc1 | inactive | Active | – | – | – | – | – | –
43 | O=C(CCl)NC(=O)Nc1ccc(N2CCOCC2)cc1 | inactive | – | – | – | – | 8.3 µM | – | –
